This note sets out measurements from ChEMBL document CHEMBL1124896, “Synthesis and antitumor activity of novel 4-demethoxyanthracyclines” (1990).

Type in all cases: functional, Mus musculus
Conditions in all cases: route intraperitoneal

The subject of test [1] is L1210 (1565). In words: Antitumor activity against L-1210 leukemia cell line in BDF1 mice after injecting 0.125 mg/kg ip dose. Summed up: (§1)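 Female BDF1 mice received 10⁵ viable L-1210 ascites cells ip. Aqueous test compound was given ip starting the same day, daily five times a week for 4 weeks or until death, with five mice per dose. Read-out was T/C, the mean survival time of treated mice over untreated controls. Mice alive at 4 weeks were counted as long-term survivors.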

In test [2] the test system is P388. In words: Antitumor activity against P-388 leukemia cell line in BDF1 mice after injecting 0.38 mg/kg ip dose.
Test [3] deals with P388. Kind of test: Antitumor activity against P-388 leukemia cell line in BDF1 mice after injecting 4 mg/kg ip dose.
The test system of test [4] is L1210 (1565). Kind of test: Antitumor activity against L-1210 leukemia cell line in BDF1 mice after injecting 0.5 mg/kg ip dose. Summed up: as §1
Test [5] has as its system L1210 (1565). Kind of test: Antitumor activity against L-1210 leukemia cell line in BDF1 mice after injecting 2 mg/kg ip dose. Summed up:
as §1

Test [6] relates to L1210 (1565). In words: Antitumor activity against L-1210 leukemia cell line in BDF1 mice after injecting 0.1 mg/kg ip dose. The gist of the method:
as §1

The subject of test [7] is P388. Kind of test: Antitumor activity against P-388 leukemia cell line in BDF1 mice after injecting 6.25 mg/kg ip dose.
Test [8] deals with P388. In words: Antitumor activity against P-388 leukemia cell line in BDF1 mice after injecting 2.4 mg/kg ip dose.
Test [9] deals with L1210 (1565). In words: Antitumor activity against L-1210 leukemia cell line in BDF1 mice after injecting 0.05 mg/kg ip dose. The gist of the method: as §1
In test [10] the test system is P388. In words: Antitumor activity against P-388 leukemia cell line in BDF1 mice after injecting 3.0 mg/kg ip dose.
For test [11], the system named is L1210 (1565). In words: Antitumor activity against L-1210 leukemia cell line in BDF1 mice after injecting 0.25 mg/kg ip dose. The gist of the method: as §1
Test [12] relates to L1210 (1565). Kind of test: Antitumor activity against L-1210 leukemia cell line in BDF1 mice after injecting 8 mg/kg ip dose. The gist of the method:
as §1

Test [13] concerns L1210 (1565). In words: Antitumor activity against L-1210 leukemia cell line in BDF1 mice after injecting 16 mg/kg ip dose. The gist of the method: as §1
The subject of test [14] is L1210 (1565). In words: Antitumor activity against L-1210 leukemia cell line in BDF1 mice after injecting 4 mg/kg ip dose. The gist of the method: as §1
The test system of test [15] is P388. In words: Antitumor activity against P-388 leukemia cell line in BDF1 mice after injecting 8.0 mg/kg ip dose.
The subject of test [16] is L1210 (1565). In words: Antitumor activity against L-1210 leukemia cell line in BDF1 mice after injecting 2.0 mg/kg ip dose. Summed up: as §1

A word on the T/C: it is the result in the treated group divided by that in the control group, in per cent. On to `C[C@@H]1OC(O[C@H]2C[C@](O)(CO)Cc3c(O)c4c(c(O)c32)C(=O)c2ccccc2C4=O)C[C@H](N)[C@H]1O.Cl` (stereo not given in full), for which the T/C with L1210 (1565) [1] turned out to be 340%; in the test on P388 [2] it was 174%.
As for `CC[C@@]1(O)Cc2c(O)c3c(c(O)c2[C@@H](O[C@H]2C[C@H](N)[C@@H](O)[C@H](C)O2)C1)C(=O)c1ccccc1C3=O.Cl`, the T/C in the test with P388 [3] stood at 184%; in the test with L1210 (1565) [4], 460%.
In the test on L1210 (1565) [5], `C[C@@H]1O[C@@H](O[C@H]2C[C@@](C)(O)Cc3c(O)c4c(c(O)c32)C(=O)c2ccccc2C4=O)C[C@@H](N)[C@H]1O.Cl` gave a T/C of 470%.
In the test with L1210 (1565) [4], `CC(=O)[C@]1(O)Cc2c(O)c3c(c(O)c2[C@@H](O[C@H]2C[C@@H](N)[C@@H](O)[C@H](C)O2)C1)C(=O)c1ccccc1C3=O.Cl` gave a T/C of 240%.
As to `C[C@@H]1OC(O[C@H]2C[C@](O)(CO)Cc3c(O)c4c(c(O)c32)C(=O)c2ccccc2C4=O)C[C@H](N)[C@@H]1O.Cl` (stereo not given in full), the T/C with L1210 (1565) [6] was 230%.
Take `C[C@@H]1O[C@@H](O[C@H]2C[C@](O)([C@@H](C)O)Cc3c(O)c4c(c(O)c32)C(=O)c2ccccc2C4=O)C[C@@H](N)[C@@H]1O.Cl`: the T/C in the test on L1210 (1565) [1] is on record as 250%.
For `C[C@@H]1O[C@@H](O[C@H]2C[C@@](C)(O)Cc3c(O)c4c(c(O)c32)C(=O)c2ccccc2C4=O)C[C@@H](N)[C@@H]1O.Cl`, the T/C in the test with P388 [7] was determined as 192%; with L1210 (1565) [4] it was 400%.
With `CC(=O)[C@]1(O)Cc2c(O)c3c(c(O)c2[C@@H](O[C@H]2C[C@@H](N)[C@H](O)[C@H](C)O2)C1)C(=O)c1ccccc1C3=O.Cl`, the T/C is 174% with P388 [8] and 230% in the test with L1210 (1565) [9].
For `CC[C@@]1(O)Cc2c(O)c3c(c(O)c2[C@@H](O[C@H]2C[C@H](N)[C@H](O)[C@H](C)O2)C1)C(=O)c1ccccc1C3=O.Cl`, the T/C with P388 [10] came out at 155%; in the test on L1210 (1565) [4], 420%.
`CC1OC(O[C@H]2C[C@](O)(CCO)Cc3c(O)c4c(c(O)c32)C(=O)c2ccccc2C4=O)CC(N)C1O.Cl` (stereo not given in full) yielded a T/C with L1210 (1565) [11] of 450%.
Consider `CC1OC(O[C@H]2C[C@](O)(C(=O)NOCc3ccccc3)Cc3c(O)c4c(c(O)c32)C(=O)c2ccccc2C4=O)CC(N)C1O.Cl` (stereo not given in full), for which the T/C in the test with L1210 (1565) [12] was 100%.
`COC1C(N)CC(O[C@H]2C[C@](O)(C(C)=O)Cc3c(O)c4c(c(O)c32)C(=O)c2ccccc2C4=O)OC1C.Cl` (stereo not given in full): the T/C in the test on L1210 (1565) [11] is 230%.
`CC1OC(O[C@H]2C[C@](O)(C(=O)N(C)c3ccccc3)Cc3c(O)c4c(c(O)c32)C(=O)c2ccccc2C4=O)CC(N)C1O.Cl` (stereo not given in full) showed a T/C with L1210 (1565) [13] of 120%.
`COC1C(N)CC(O[C@H]2C[C@](O)(CO)Cc3c(O)c4c(c(O)c32)C(=O)c2ccccc2C4=O)OC1C.Cl` (stereo not given in full) registered a T/C with L1210 (1565) [1] of 350%.
Consider `CC1OC(O[C@H]2C[C@](O)(C(=O)Nc3ccccc3)Cc3c(O)c4c(c(O)c32)C(=O)c2ccccc2C4=O)CC(N)C1O.Cl` (stereo not given in full), for which, in the test with L1210 (1565) [13], the T/C is 120%.
`CC1CC(N)CC(O[C@H]2C[C@](O)(CO)Cc3c(O)c4c(c(O)c32)C(=O)c2ccccc2C4=O)O1.Cl` (stereo not given in full): in the test on L1210 (1565) [1], the T/C was determined as 280%.
With `CC1OC(O[C@H]2C[C@](O)(C(=O)NCc3ccccc3)Cc3c(O)c4c(c(O)c32)C(=O)c2ccccc2C4=O)CC(N)C1O.Cl` (stereo not given in full), the T/C in the test with L1210 (1565) [14] came to 130%.
Consider `CCCNC(=O)[C@]1(O)Cc2c(O)c3c(c(O)c2[C@@H](OC2CC(N)C(O)C(C)O2)C1)C(=O)c1ccccc1C3=O.Cl` (stereo not given in full), for which, in the test with L1210 (1565) [5], the T/C stood at 120%.
For `C[C@@H]1O[C@@H](O[C@H]2C[C@](O)([C@H](C)O)Cc3c(O)c4c(c(O)c32)C(=O)c2ccccc2C4=O)C[C@@H](N)[C@@H]1O.Cl` (stereo in doubt; 25), the T/C in the test on L1210 (1565) [1] (0.125 mg/kg) is given as 220%.
Still for that read-out and setting: then `C[C@@H]1O[C@@H](O[C@H]2C[C@](O)([C@H](C)O)Cc3c(O)c4c(c(O)c32)C(=O)c2ccccc2C4=O)C[C@@H](N)[C@@H]1O.Cl` (stereo in doubt; 35), with 270%.
On the same count and under the same terms, for `C[C@@H]1O[C@@H](O[C@H]2C[C@](O)([C@H](C)O)Cc3c(O)c4c(c(O)c32)C(=O)c2ccccc2C4=O)C[C@@H](N)[C@@H]1O.Cl` (stereo in doubt; 36) the value was 360%.
As to `COc1cccc2c1C(=O)c1c(O)c3c(c(O)c1C2=O)C[C@@](O)(C(C)=O)C[C@@H]3O[C@H]1C[C@H](N)[C@H](O)[C@H](C)O1` [DAUNORUBICIN], the T/C in the test on P388 [15] came to 143%; in the test on L1210 (1565) [4], 290%.
Take `COc1cccc2c1C(=O)c1c(O)c3c(c(O)c1C2=O)C[C@@](O)(C(=O)CO)C[C@@H]3O[C@H]1C[C@H](N)[C@H](O)[C@H](C)O1` [DOXORUBICIN]: the figures for the T/C in the test with P388 [15] and in the test with L1210 (1565) [16] were 174% and 330%, respectively.
